Experiments:
[1] = biological target: T1, Phenylalanine-4-hydroxylase (Rattus norvegicus) (UniProt P04176); assay: Tested in isolated enzyme assay for its cofactor activity against phenylalanine hydroxylase (isolated from rat liver) expressed as relative velocity
T1 sequence (whole entry): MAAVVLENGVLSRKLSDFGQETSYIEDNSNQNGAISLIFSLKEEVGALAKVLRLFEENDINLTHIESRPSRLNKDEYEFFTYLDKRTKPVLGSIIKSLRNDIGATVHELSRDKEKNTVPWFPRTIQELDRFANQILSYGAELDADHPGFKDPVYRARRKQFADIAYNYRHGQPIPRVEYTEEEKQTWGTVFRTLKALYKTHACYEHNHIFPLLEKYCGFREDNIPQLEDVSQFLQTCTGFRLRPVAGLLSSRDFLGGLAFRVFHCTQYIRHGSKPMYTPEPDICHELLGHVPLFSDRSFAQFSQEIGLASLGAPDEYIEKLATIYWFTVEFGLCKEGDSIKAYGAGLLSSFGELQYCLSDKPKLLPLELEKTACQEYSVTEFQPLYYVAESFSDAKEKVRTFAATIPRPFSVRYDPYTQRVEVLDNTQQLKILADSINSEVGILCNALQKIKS
Summary of the method: (§1)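 Phenylalanine hydroxylase was isolated from rat liver and purified on phenyl-Sepharose. Tyrosine formed was quantified by liquid chromatography with fluorescence detection, and velocities were expressed relative to tetrahydrobiopterin.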

[2] = biological target: T2, Tyrosine 3-monooxygenase (Bos taurus) (UniProt P17289); assay: Cofactor activity in bovine adrenal medulla tyrosine hydroxylase assay as relative velocity
T2 sequence (whole entry): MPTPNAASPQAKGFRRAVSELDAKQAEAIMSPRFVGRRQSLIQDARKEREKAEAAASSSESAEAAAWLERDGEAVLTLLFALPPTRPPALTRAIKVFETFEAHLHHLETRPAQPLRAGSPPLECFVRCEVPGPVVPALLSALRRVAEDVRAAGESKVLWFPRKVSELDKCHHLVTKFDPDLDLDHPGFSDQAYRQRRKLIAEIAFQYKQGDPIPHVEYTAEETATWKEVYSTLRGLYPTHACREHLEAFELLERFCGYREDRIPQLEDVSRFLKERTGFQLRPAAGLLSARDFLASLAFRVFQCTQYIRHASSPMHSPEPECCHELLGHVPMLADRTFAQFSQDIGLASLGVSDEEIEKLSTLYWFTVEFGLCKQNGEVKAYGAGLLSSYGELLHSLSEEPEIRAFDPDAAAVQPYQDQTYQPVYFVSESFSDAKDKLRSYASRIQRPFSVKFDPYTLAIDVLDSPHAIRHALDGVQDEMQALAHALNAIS
Summary of the method: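 Tyrosine hydroxylase was purified from bovine adrenal medulla by partial trypsin digestion, giving a model of the high-affinity form, then ammonium sulfate fractionation. Activity was measured as release of ³H₂O from L-(3,5-³H)tyrosine, with velocities expressed relative to tetrahydrobiopterin.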

[3] = biological target: T3, Tryptophan 5-hydroxylase 1 (Rattus norvegicus) (UniProt P09810); assay: Tested in isolated enzyme assay for its cofactor activity against tryptophan hydroxylase (isolated from rat brain stem) expressed as relative velocity
T3 sequence (whole entry): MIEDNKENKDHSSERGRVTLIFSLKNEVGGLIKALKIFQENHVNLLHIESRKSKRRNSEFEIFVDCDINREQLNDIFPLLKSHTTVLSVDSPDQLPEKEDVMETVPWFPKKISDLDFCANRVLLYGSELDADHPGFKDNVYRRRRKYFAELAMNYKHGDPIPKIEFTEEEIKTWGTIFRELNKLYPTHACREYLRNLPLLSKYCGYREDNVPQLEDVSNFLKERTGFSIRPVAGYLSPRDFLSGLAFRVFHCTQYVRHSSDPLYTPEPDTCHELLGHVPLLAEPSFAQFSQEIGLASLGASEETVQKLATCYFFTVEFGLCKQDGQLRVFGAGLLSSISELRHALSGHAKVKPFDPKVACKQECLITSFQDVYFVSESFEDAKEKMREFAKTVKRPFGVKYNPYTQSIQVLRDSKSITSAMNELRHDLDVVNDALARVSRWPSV
Summary of the method: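 The tryptophan hydroxylase source was a desalted 40000g supernatant of rat brain stem, with velocities expressed relative to tetrahydrobiopterin.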

[4] = biological target: T1, Phenylalanine-4-hydroxylase (Rattus norvegicus); assay: Tested in isolated enzyme assay for its cofactor activity against phenylalanine hydroxylase (iisolated from rat liver) expressed as relative velocity; summary of the method: as §1
[5] = system: dihydropteridine reductase; assay: Tested in isolated enzyme assay for its cofactor activity against dihydropteridine reductase expressed as Michaelis-Menten constant
[6] = system: dihydropteridine reductase; assay: Tested in isolated enzyme assay for its cofactor activity against dihydropteridine reductase expressed as Michaelis-Menten constant (calculated in the presence of platinum catalyst)

Row | SMILES | Relative velocity [1] [%] | Relative velocity [2] [%] | Relative velocity [3] [%] | Relative velocity [4] [%] | Km [5] [µM] | Km [6] [µM]
1 | COCCOCC1CNc2nc(N)nc(O)c2N1 (configuration not stated) | 36 | 131 | – | – | – | –
2 | CC1(C)CNc2nc(N)nc(O)c2N1 | 39 | 119 | 40 | – | – | 260
3 | CCCOCC1CNc2nc(N)nc(O)c2N1 (configuration not stated) | 32 | 92 | 54 | – | 2 | –
4 | CC(C)(C)OCC1CNc2nc(N)nc(O)c2N1 (configuration not stated) | 4 | 130 | – | – | 5 | –
5 | CCCCOCC1CNc2nc(N)nc(O)c2N1 (configuration not stated) | 22 | 135 | 52 | – | 3 | –
6 | CC1CNc2nc(N)[nH]c(=O)c2N1 (configuration not stated) | – | 154 | 154 | 238 | 13 | –
7 | CCCCCOCC1CNc2nc(N)nc(O)c2N1 (configuration not stated) | – | 85 | – | – | – | –

Second part, led by results:

Row | Relative velocity [1] [%] | Relative velocity [2] [%] | Relative velocity [3] [%] | Relative velocity [4] [%] | SMILES | Km [5] [µM] | Km [6] [µM]
8 | – | 154 | 85 | 155 | CCOCC1CNc2nc(N)nc(O)c2N1 (configuration not stated) | 6 | –
9 | – | 100 | 100 | 100 | CC(O)C(O)C1CNc2nc(N)nc(O)c2N1 (configuration not stated) | 2 | –
10 | – | 110 | – | – | CC(C)COCC1CNc2nc(N)nc(O)c2N1 (configuration not stated) | – | –
11 | – | 126 | 65 | 138 | COCC1CNc2nc(N)nc(O)c2N1 (configuration not stated) | 9 | –
12 | 15 | 137 | 44 | – | CC(C)OCC1CNc2nc(N)nc(O)c2N1 (configuration not stated) | 4 | –
13 | 3 | 48 | 32 | – | CCCCCCCCOCC1CNc2nc(N)nc(O)c2N1 (configuration not stated) | – | –
